Source: PubChem (several laboratories)
Many of the other results were omitted from the sample, so hits are more common in it than they were.
T cruzi repl: inhibitors of intracellular T. cruzi growth, primary screen, luminescence, NIH3T3 host cells; 1.4% of 300,000 active; inhibition, % (test concentration not listed); AID 1885, 2009; T. cruzi beta-gal in NIH3T3, 90 h;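 active = mean inhibition across valid replicates above about 55%, limit read from the data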;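 also: signal also drops with host cell toxicity which is not excluded here; 0% = plate median of DMSO wells and 100% = zero luminescence signal; higher percent means less beta-gal luminescence so fewer parasites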
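Read-out: Parasite load inhibition, % | Test system: Mouse NIH/3T3 fibroblasts infected with β-gal-expressing T. cruzi Tulahuen C4 | Amount: 5,000 cells/well | Medium: DMEM, 2% fetal bovine serum | Signal: GalScreen β-gal luminescence, detergent lysis, 60 min | Timing: 3 h attach, ≥90 h co-culture | Also added: Tulahuen C4 trypomastigotes, 5000/well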
Lmaj promast: Leishmania major promastigote growth inhibition, primary screen; Leishmania major promastigotes, resazurin fluorescence viability; inhibition, % at 10 µM; 9% of 200,000 active; in the data active = inhibition above about 50%;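 also: promastigotes grown with compound for 44 hours at 28 °C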
NLRP3 yeast inh: NALP3 inflammasome inhibitors in reconstituted yeast, primary screen, luminescence, uHTS | Yeast reconstituted NLRP3/ASC/caspase-1, beta-gal luminescence, 24 h | inhibition, % at 10 µM | 0.39% of 330,000 active;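 active = inhibition of 50% or more; inactive = inhibition below 50%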;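 also: plate controls were induced DMSO wells for no effect and uninduced yeast grown without galactose for full effect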
Calb FLC: C. albicans growth inhibition with fluconazole, primary screen, CaCi-2 strain, Alamar Blue fluorescence; growth inhibition, % (test concentration not listed); 0.57% of 300,000 active; C. albicans CaCi-2 + fluconazole, 48 h;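 active = growth inhibition above about 58% in most replicates, limit read from the data, passing the limit was not always enough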;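 also: all wells also contain fluconazole at 8 µg/ml as a sub-toxic cotreatment; 0% = median of DMSO wells and 100% = median of geldanamycin control wells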
NALP1 inh: NALP1 inflammasome inhibitors in reconstituted yeast, colorimetric, S. cerevisiae, triplicate retest. S. cerevisiae NALP1/ASC/caspase-1 growth, X-gal OD620, 72 h. inhibition, % at 10 µM. 0.61% of 280,000 active. AID 2071, 2009; in the data active = inhibition mostly above about 24%, no sharp cut-off; inactive = mostly below about 32%
PolyA inh: polyadenylation inhibitors in yeast reporter cells, primary screen, luminescence, S. cerevisiae; S. cerevisiae SKY197-pL101 polyadenylation reporter, beta-gal luminescence; efflux-impaired pdr1/pdr3 knockout yeast; score 100 = 6 SD above DMSO; AID 1875, 2009; 0.02% of 300,000 active; activity score, % at 12 µM;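 active = lowest replicate activity score at least 50, where 100 means six control SD above control mean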;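 also: yeast exposed to compound for 9 h at 30 °C; higher score means more reporter readthrough which indicates perturbed polyadenylation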
The depositor's hits bear a star; u = inconclusive; x = not tested or not shown.

SMILES | T cruzi repl | Lmaj promast | NLRP3 yeast inh | Calb FLC | NALP1 inh | PolyA inh
CCOC(=O)C1CCN(Cc2cccc(Oc3ccccc3)c2)CC1 | 6 | x | 11 | -2 | 22 | -1
CCOC(=O)c1ccc(NC(=O)c2cc(OC)c(OC)c(OC)c2Br)cc1 | -8 | 74* | 9 | 3 | 16 | -4
CC(=O)Nc1ccc(NC(=O)c2cccc3c2-c2ccccc2C3=O)cc1 | -37 | 78* | 19 | 1 | 4 | 13
O=C(Nc1ccc(Cl)cn1)C1C(c2ccccc2)C1(Cl)Cl (configuration not stated) | 11 | 25 | 17 | 5 | -8 | -7
N=C1C(c2nc3ccccc3c(=O)[nH]2)=C(O)CN1CCc1ccccc1 | -4 | 60* | -4 | 15 | 20 | -14
CCC1CCC(C(=O)NC(C(=O)NCCCN2CCCCC2C)C(C)C)CC1 (configuration not stated) | 2 | 1 | -1 | -9 | 2 | 7
CCCCOC(=O)C1=C(C)NC(=O)NC1c1ccc([N+](=O)[O-])s1 (configuration not stated) | 18 | 7 | 11 | 2 | 20 | -1
Cc1cc(Cl)cc(Cl)c1OCCOCCN(C)C | 23 | 65* | -4 | 7 | 20 | -6
CC[n+]1c(/C=C2\C=C(C)CC(C)C2)sc2ccccc21 (configuration not stated) | 23 | 100* | -2 | -11 | 14 | 4
CCCn1c(/C=C/c2ccccc2)nc2ccccc21 | x | 88* | 44 | 33 | 14 | -35
Cc1nc(NC(=O)c2ccccc2)sc1-c1csc(NCc2ccccc2)n1 | -10 | 86* | 5 | 11 | 5 | -19
O=C(Nc1ccc(Br)cc1)c1cc([N+](=O)[O-])cc([N+](=O)[O-])c1 | 71* | x | 28 | -5 | 15 | -23
CCOC(=O)N1CCC(N2CCN(S(=O)(=O)c3ccc(C)cc3)CC2)CC1 | -3 | 85* | 9 | 8 | 13 | -2
Cc1ccc(Cl)cc1Nc1nc(-c2sc(NC(=O)c3ccccc3)nc2C)cs1 | 1 | 50* | 3 | -2 | 15 | -14
CCC(C)n1ncn(-c2ccc(N3CCN(c4ccc(O)cc4)CC3)cc2)c1=O (configuration not stated) | -17 | 24 | 14 | 5 | 10 | -12
Cc1ccc(NC(=S)N(CCN(C)C)C(C)c2cccnc2)cc1 (configuration not stated) | 27 | 27 | 19 | 1 | 8 | 6
Cc1nc(SCc2nc3c([N+](=O)[O-])cccc3[nH]2)c2oc3ccccc3c2n1 | x | x | 12 | x | x | x
CC1=C(C#N)C(c2cn(-c3ccccc3)nc2-c2cccs2)C(C#N)=C(C)N1 | u | 66* | 15 | -12 | 1 | -15
COC(=O)c1cc(C(=O)Nc2ccc(S(=O)(=O)NC(C)(C)C)cc2)cc([N+](=O)[O-])c1 | 56* | 99* | 1 | -21 | 10 | -17
O=C(c1ccc(-c2cccc(C(F)(F)F)c2)o1)N1CCCC(C(F)(F)F)C1 (configuration not stated) | 12 | x | 0 | -2 | x | 1
CCOC(=O)c1c(C)nc2c(c1-c1ccccc1)C(=O)CCC2 | -14 | -2 | 13 | 6 | -4 | -8
CCOc1ccc(C(c2c(NC(=O)c3ccccc3)sc(C)c2C)N2CCN(CCO)CC2)cc1 (configuration not stated) | 30 | 45 | -2 | -4 | 40 | 3
Cc1nnsc1C(=O)N1CCCC(Nc2ccc(F)c(F)c2)C1 (configuration not stated) | 7 | x | 4 | 3 | 6 | 2
CCOC(=O)C1CCN(Cc2ccc(O)c3ncccc23)CC1 | 55* | 95* | -28 | 112* | -1 | 2
COc1ccccc1N1CCN(C(=O)CSc2nc3ccccc3[nH]2)CC1 | -5 | 21 | 14 | 6 | -7 | 13
COc1ccccc1NS(=O)(=O)c1ccc(NN=C2CCCC2)c([N+](=O)[O-])c1 | 17 | 4 | 29 | 9 | 26 | -21
CN(C(=O)COc1ccccc1C(=O)NCCc1ccccc1)c1ccccc1 | 0 | 5 | 2 | -3 | 28 | -10
Cc1nnc(SCC(=O)c2cc(C)n(-c3ccc4c(c3)OCO4)c2C)s1 | -2 | 61* | 20 | -11 | -3 | 2
COc1ccccc1N1CCN(C(c2cc3cc(C)ccc3[nH]c2=O)c2nnnn2C2CCCC2)CC1 (configuration not stated) | -2 | 54* | -2 | -5 | 9 | 4
